Experimental data as given in ChEMBL document CHEMBL1140290, “Synthesis and evaluation of (17alpha,20Z)-21-(4-substituted-phenyl)-19-norpregna-1,3,5(10),20-tetraene-3,17beta-diols as ligands for the estrogen receptor-alpha hormone binding domain: comparison with 20E-isomers” (J Med Chem, 2005).

Columns and labels:
[1] = biological target: T1, Estrogen receptor (Homo sapiens) (UniProt P03372); experiment: Relative binding affinity of E isomers to human ERalpha-HBD at 4C compared to [3H]-estradiol
T1 sequence (whole entry): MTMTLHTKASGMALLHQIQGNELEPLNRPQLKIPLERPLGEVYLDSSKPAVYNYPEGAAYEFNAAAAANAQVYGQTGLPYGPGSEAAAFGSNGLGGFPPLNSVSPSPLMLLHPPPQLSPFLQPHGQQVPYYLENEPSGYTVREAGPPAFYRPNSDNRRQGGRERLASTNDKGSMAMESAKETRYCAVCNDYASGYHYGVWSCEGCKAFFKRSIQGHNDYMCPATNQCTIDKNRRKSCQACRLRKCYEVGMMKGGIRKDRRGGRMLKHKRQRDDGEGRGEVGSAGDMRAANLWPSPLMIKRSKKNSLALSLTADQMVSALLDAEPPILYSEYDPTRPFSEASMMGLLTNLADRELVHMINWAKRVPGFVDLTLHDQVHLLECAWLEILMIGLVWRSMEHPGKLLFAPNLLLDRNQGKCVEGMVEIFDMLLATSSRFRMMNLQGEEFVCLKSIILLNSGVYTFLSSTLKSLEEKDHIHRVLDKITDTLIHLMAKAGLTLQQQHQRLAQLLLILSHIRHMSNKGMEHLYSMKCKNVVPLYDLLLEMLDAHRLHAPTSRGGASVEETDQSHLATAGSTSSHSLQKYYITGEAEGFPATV

[2] = biological target: T1, Estrogen receptor (Homo sapiens); experiment: Relative binding affinity of Z isomers to human ERalpha-HBD at 4C compared to [3H]estradiol
Outline: (§1)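 ERα-HBD (33 kDa) expressed in BL21 cells, induced with 0.6 mM IPTG for 3 h at room temperature. Lysed by sonication in Tris/NaCl/EDTA/DTT/1 M urea buffer, pH 7.4, clarified at 30000g, and diluted to 50 nM ER. […] Bound and free separated with dextran-coated charcoal. RBA = 100×[E]/[C], from 50% inhibition on a best-fit curve.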

[3] = biological target: T1, Estrogen receptor (Homo sapiens); experiment: Relative binding affinity of E isomers to human ERalpha-HBD at 25 degree C compared to [3H]estradiol
[4] = biological target: T1, Estrogen receptor (Homo sapiens); experiment: Relative binding affinity of Z isomers to human ERalpha-HBD at 25 degree C compared to [3H]estradiol; outline: as §1
[5] = biological target: T2, Estrogen receptor (Rattus norvegicus) (UniProt P06211+Q62986); experiment: Effective dose of E-isomer in rat uterotrophic growth assay compared to 10 nmol estradiol; type: functional
[6] = biological target: T2, Estrogen receptor (Rattus norvegicus); experiment: Effective dose of Z-isomer in rat uterotrophic growth assay compared to 10 nmol estradiol; type: functional

Compound | RBA [1] [%] | RBA [2] [%] | RBA [3] [%] | RBA [4] [%] | ED50 [5] [nmol] | ED50 [6] [nmol]
C[C@]12CC[C@@H]3c4ccc(O)cc4CC[C@H]3[C@@H]1CC[C@@]2(O)/C=C\c1ccccc1 | 16 | 57 | 9 | 66 | – | –
C[C@]12CC[C@@H]3c4ccc(O)cc4CC[C@H]3[C@@H]1CC[C@@]2(O)/C=C\c1ccc(N)cc1 | – | 22 | – | 26 | – | –
CC(=O)c1ccc(/C=C\[C@]2(O)CC[C@H]3[C@@H]4CCc5cc(O)ccc5[C@H]4CC[C@@]32C)cc1 | 53 | 22 | 60 | 29 | – | –
C[C@]12CC[C@@H]3c4ccc(O)cc4CC[C@H]3[C@@H]1CC[C@@]2(O)/C=C\c1ccc(C#N)cc1 | 9 | 20 | 27 | 12 | – | –
C[C@]12CC[C@@H]3c4ccc(O)cc4CC[C@H]3[C@@H]1CC[C@@]2(O)/C=C\c1ccc(F)cc1 | 24 | 43 | 22 | 44 | 72 | 2.3
C[C@]12CC[C@@H]3c4ccc(O)cc4CC[C@H]3[C@@H]1CC[C@@]2(O)/C=C\c1ccc(C(F)(F)F)cc1 | 5 | 5 | 8 | 9 | 10.6 | 1.1
COc1ccc(/C=C\[C@]2(O)CC[C@H]3[C@@H]4CCc5cc(O)ccc5[C@H]4CC[C@@]32C)cc1 | 36 | 20 | 32 | 39 | – | –
C[C@]12CC[C@@H]3c4ccc(O)cc4CC[C@H]3[C@@H]1CC[C@@]2(O)/C=C\c1ccc(O)cc1 | 21 | 12 | 25 | 25 | – | –
Cc1ccc(/C=C\[C@]2(O)CC[C@H]3[C@@H]4CCc5cc(O)ccc5[C@H]4CC[C@@]32C)cc1 | 10 | 10 | 18 | 9 | 5.5 | 4.2
